Measured values taken from ChEMBL document CHEMBL1136766, “Design, synthesis, and biological evaluation of new inhibitors of the endocannabinoid uptake: comparison with effects on fatty acid amidohydrolase” (J Med Chem, 2003).

Assays:
[1] = biological target: Transient receptor potential cation channel subfamily V member 1 (Rattus norvegicus, UniProt O35433); assay: Binding affinity against vanilloid receptor 1 (VR1) using [3H]RTX in rat spinal cord membranes; type: cell membranes, Membrane
Outline: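 Rat spinal cord membranes (about 1 mg/mL protein) in HEPES/sucrose buffer pH 7.4 with 0.25 mg/mL BSA. Incubated 60 min at 37 °C with 25 pM [3H]RTX plus competitor; nonspecific binding defined with 1 µM RTX. Stopped on ice, α1-acid glycoprotein added, membranes pelleted and counted. Ki by Cheng-Prusoff. Two to four experiments in triplicate.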

Cannabinoid receptor 2 = Cannabinoid receptor 2 (Homo sapiens, UniProt P34972); assay: Binding affinity against G protein coupled human Cannabinoid receptor 2 using [3H]CP-55940 in HEK293 EBNA transfected cells; type: cell-based
Cannabinoid receptor 2, sequence (P34972 whole entry): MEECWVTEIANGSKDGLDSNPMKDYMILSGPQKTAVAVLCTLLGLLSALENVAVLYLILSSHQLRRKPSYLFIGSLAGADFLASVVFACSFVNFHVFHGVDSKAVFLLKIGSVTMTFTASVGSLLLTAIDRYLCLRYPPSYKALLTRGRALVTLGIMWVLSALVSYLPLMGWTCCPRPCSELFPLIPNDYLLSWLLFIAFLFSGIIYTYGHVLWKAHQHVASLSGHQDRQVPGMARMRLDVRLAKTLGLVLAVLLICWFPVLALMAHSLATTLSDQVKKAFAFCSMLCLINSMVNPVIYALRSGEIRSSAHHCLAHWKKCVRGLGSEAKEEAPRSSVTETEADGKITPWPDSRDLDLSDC
Outline: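 Incubated 90 min at 30 °C with 0.3 nM [3H]CP55940 plus competitor. Filtered and counted by scintillation. IC50 from curve fit, Ki by Cheng-Prusoff. Two to four experiments in triplicate.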

[2] = biological target: T1, Fatty-acid amide hydrolase 1 (Rattus norvegicus, UniProt P97612); assay: Inhibition of fatty acid amide hydrolase (FAAH) was determined using rat brain homogenates as the enzyme source and [3H]anandamide as substrate; type: tissue-based
T1 sequence (P97612 whole entry): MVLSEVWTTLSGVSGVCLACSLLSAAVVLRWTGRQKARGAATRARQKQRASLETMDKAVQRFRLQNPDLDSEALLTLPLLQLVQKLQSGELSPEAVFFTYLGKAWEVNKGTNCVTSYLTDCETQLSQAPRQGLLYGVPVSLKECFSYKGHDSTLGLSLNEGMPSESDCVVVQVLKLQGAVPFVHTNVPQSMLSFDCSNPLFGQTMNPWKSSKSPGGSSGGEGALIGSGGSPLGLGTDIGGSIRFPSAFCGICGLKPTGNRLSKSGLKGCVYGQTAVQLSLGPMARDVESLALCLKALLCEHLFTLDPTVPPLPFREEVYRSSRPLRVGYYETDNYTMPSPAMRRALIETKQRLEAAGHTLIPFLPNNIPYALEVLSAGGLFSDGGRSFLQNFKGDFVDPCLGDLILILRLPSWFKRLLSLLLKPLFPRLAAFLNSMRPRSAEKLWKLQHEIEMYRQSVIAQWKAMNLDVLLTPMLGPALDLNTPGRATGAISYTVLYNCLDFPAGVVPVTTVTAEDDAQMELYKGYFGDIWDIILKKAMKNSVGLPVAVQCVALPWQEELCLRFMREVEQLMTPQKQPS
Outline: (§1)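 Rat brain homogenate without cerebellum, in 10 mM Tris-HCl/1 mM EDTA pH 7.6, incubated 10 min at 37 °C with compound (ethanol carrier). Substrate: anandamide 2 µM final with trace [3H]anandamide labelled in the ethanolamine, plus BSA. Stopped on ice with chloroform/methanol; [3H]ethanolamine in the aqueous phase counted. Eight concentrations from 0.5 to 100 µM, at least three experiments.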

Homo sapiens [3] = species on record: Homo sapiens; assay: Inhibition of [3H]anandamide transport(ANT) in human lymphoma U937 cell; type: functional; settings: U-937
Outline: (§2)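 U937 cells (10^6/mL, RPMI 1640) preincubated 10 min at 37 °C with inhibitor, highest concentration tested 50 µM. Then [3H]anandamide 0.45 nM plus cold anandamide (100 nM final) added for 7 min. Stopped by GF/C filtration and washed with Krebs-HEPES; radioactivity counted. Nonspecific uptake measured at 4 °C. IC50 by curve fit; maximum inhibition is the % inhibition at 50 µM.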

[4] = biological target: T2, Fatty-acid amide hydrolase 1 (Rattus norvegicus) (UniProt P97612); assay: Inhibition of fatty acid amide hydrolase (FAAH) in rat brain homogenates; type: tissue-based; outline: as §1
T2 sequence (whole entry): T1 sequence (P97612 whole entry)

Homo sapiens [5] = species on record: Homo sapiens; assay: Maximum Inhibition of anandamide transport(ANT) was determined against human lymphoma U937 cell at a dose of 50 uM; type: functional, U-937; outline: as §2
Cannabinoid receptor 1 = Cannabinoid receptor 1 (Rattus norvegicus, UniProt P20272); assay: Binding affinity against G protein coupled Cannabinoid receptor 1 using [3H]WIN-55212-2 in rat cerebellum membranes; type: cell membranes, Membrane
Cannabinoid receptor 1, sequence (P20272 whole entry): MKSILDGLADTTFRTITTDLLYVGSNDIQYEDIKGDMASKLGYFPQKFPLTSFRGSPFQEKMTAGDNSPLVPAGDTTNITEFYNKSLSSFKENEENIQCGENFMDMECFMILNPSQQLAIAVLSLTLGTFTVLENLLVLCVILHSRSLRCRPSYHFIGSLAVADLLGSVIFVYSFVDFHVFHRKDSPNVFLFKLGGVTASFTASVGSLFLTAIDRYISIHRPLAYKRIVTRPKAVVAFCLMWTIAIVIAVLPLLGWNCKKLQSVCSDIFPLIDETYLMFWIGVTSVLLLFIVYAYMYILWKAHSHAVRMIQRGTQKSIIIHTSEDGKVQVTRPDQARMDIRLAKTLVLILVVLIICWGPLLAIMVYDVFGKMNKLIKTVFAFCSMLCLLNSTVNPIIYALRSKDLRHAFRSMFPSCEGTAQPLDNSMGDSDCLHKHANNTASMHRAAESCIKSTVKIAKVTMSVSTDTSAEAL
Outline: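 Rat cerebellum membranes washed in 50 mM Tris-HCl pH 7.4, resuspended at about 2 mg/mL protein. Incubated 90 min at 30 °C with 0.5 nM [3H]WIN55212-2 plus competitor in Tris/EDTA/MgCl2/5 mg/mL BSA buffer. Nonspecific binding defined with 10 µM SR141716A. Bound ligand separated by GF/C filtration and counted by scintillation. IC50 from curve fit, Ki by Cheng-Prusoff. Two to four experiments in triplicate.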

[6] = biological target: T2, Fatty-acid amide hydrolase 1 (Rattus norvegicus); assay: Maximum Inhibition of fatty acid amide hydrolase (FAAH) was determined using rat brain homogenates at 100 uM
Outline: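 Rat brain (minus cerebellum) homogenate in 10 mM Tris-HCl, 1 mM EDTA, pH 7.6, incubated 10 min at 37 °C with test agent or ethanol carrier. Substrate: 2 µM final anandamide with trace [3H]anandamide (ethanolamine label), 1% fatty acid free BSA. Stopped on ice plus chloroform/methanol. Aqueous-phase [3H]ethanolamine counted by scintillation. Inhibition read at 100 µM where IC50 fit failed.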

[7] = biological target: T1, Fatty-acid amide hydrolase 1; assay: Maximum Inhibition of fatty acid amide hydrolase (FAAH) was determined using rat brain homogenates at concentrations ranging from 0.5 to 100 uM; outline: as §1

Transient receptor potential cation channel subfamily V member 1, sequence (O35433 whole entry): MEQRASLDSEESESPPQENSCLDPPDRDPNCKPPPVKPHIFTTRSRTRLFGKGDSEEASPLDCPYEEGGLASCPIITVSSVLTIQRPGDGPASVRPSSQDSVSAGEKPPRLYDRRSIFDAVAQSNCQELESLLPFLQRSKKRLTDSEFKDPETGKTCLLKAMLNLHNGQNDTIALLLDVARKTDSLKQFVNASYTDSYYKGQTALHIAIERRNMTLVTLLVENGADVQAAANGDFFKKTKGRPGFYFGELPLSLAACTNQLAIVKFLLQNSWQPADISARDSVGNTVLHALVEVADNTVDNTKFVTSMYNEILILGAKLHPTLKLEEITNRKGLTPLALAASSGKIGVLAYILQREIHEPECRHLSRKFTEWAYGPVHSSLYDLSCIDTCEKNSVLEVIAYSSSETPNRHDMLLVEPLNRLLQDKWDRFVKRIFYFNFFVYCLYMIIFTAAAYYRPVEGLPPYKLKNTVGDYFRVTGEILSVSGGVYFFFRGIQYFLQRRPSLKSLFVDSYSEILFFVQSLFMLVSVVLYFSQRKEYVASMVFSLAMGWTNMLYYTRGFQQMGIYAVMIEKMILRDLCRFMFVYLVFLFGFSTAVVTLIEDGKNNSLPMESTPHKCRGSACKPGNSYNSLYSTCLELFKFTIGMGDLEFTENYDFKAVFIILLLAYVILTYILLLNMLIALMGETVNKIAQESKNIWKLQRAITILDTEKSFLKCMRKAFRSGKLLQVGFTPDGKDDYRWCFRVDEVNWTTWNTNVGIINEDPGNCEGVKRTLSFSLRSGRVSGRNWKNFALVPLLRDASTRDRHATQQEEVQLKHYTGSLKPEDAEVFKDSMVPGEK

Structure (SMILES) | Ki [1] [µM] | Ki (Cannabinoid receptor 2) [µM] | IC50 [2] [µM] | IC50 (Homo sapiens [3]) [µM] | Max inhibition [4] [%] | Max inhibition (Homo sapiens [5]) [%] | Ki (Cannabinoid receptor 1) [µM] | Max inhibition [6] [%] | IC50 [7] [µM]
CCCCC/C=C\C/C=C\C/C=C\C/C=C\CCCC(=O)NC(C)Cc1cccs1 (configuration not stated) | < 5 | > 1 | 15 | 22 | 36 | 66 | > 1 |  | 
CCCCC/C=C\C/C=C\C/C=C\C/C=C\CCCC(=O)NCCc1ccsc1 | < 5 | > 1 |  | 1.3 |  | 60 | > 1 |  | 
CCCCC/C=C\C/C=C\C/C=C\C/C=C\CCCC(=O)OCCc1ccsc1 | > 5 | > 5 | 28 | 26 | 100 | 75 | > 1 |  | 
CCCCC/C=C\C/C=C\C/C=C\C/C=C\CCCC(=O)O[C@H](C)c1ccco1 | > 5 | > 5 | > 120 |  |  | 37 | > 1 | 19 | 
CCCCC/C=C\C/C=C\C/C=C\C/C=C\CCCC(=O)SCc1ccco1 | > 5 | > 5 | > 120 | 9 | 36 | >85 | > 5 |  | 
CCCCC/C=C\C/C=C\C/C=C\C/C=C\CCCC(=O)NCc1cccn1C |  |  |  |  |  | >85 |  |  | 
CCCCC/C=C\C/C=C\C/C=C\C/C=C\CCCC(=O)OCc1ccco1 |  | > 5 | 53 |  | 100 | >85 | > 5 |  | 
CCCCC/C=C\C/C=C\C/C=C\C/C=C\CCCC(=O)NCCc1ccoc1 | > 5 | 0.4 |  | 3.3 |  | >85 | > 1 |  | 
CCCCC/C=C\C/C=C\C/C=C\C/C=C\CCCC(=O)OCC1CCOC1 (configuration not stated) |  | > 10 | 113 |  | 100 | >85 | > 5 |  | 
CCCCC/C=C\C/C=C\C/C=C\C/C=C\CCCC(=O)NCC1CCCO1 (configuration not stated) |  | > 5 | 44 |  | 47 | >85 | > 5 |  | 
CCCCC/C=C\C/C=C\C/C=C\C/C=C\CCCC(=O)OC(C)c1ccco1 (configuration not stated) | > 5 | > 1 | > 120 |  |  | 70 | > 1 | 45 | 
CCCCC/C=C\C/C=C\C/C=C\C/C=C\CCCC(=O)NCc1cccs1 |  | > 10 | 112 |  | 100 | >85 |  |  | 
CCCCC/C=C\C/C=C\C/C=C\C/C=C\CCCC(=O)NCc1ccco1 |  | > 5 | 34 |  | 100 | >85 | > 5 |  | 
CCCCC/C=C\C/C=C\C/C=C\C/C=C\CCCC(=O)N(C)Cc1ccoc1 |  | > 1 | > 120 | 111 |  | >85 | > 1 |  | 24
CCCCC/C=C\C/C=C\C/C=C\C/C=C\CCCC(=O)Nc1ccc(O)cc1 |  |  | 3.7 |  | 100 | >85 |  |  | 
